Measured values pooled from the literature.
Compare with care: the assays were run in different laboratories.

CCCn1nc(C(=O)N2CCCCC2)c2c1CCC(N(C)Cc1ccc(F)cc1)C2 (stereo not shown) — solubility (PBS; 16 h, pH 7.4): 2420 µM
O=C1NCCc2nc(OCc3cccc(F)c3)ccc21 — solubility (FaSSIF; 24 h, pH 7.2): 114 µM
Cl.Clc1ccc2c(nc(N3CCNCC3)n2Cc2ccccc2)c1Cl — solubility (shake flask; aqueous buffer; 20 h, pH 6.5, 25 °C): 70 µM
CCOC(=O)c1ccc(O)cc1 — solubility (PBS; pH 7.4): 1210 µg/mL
O=C(Nc1ccc(S(=O)(=O)N2CCC(Cl)CC2)cc1)c1ccc([N+](=O)[O-])o1 — solubility (aqueous buffer; pH 5): 3.8 µg/mL
COc1cccc(OC)c1-c1nc(C(=O)N[C@@H](CC(C)C)C(=O)O)cn1-c1ccnc2cc(Cl)ccc12 — solubility (aqueous buffer; pH 5): > 52 µg/mL
Cc1cc(Nc2ccc(C(F)(F)F)cc2)n2nc(C(C)(F)F)nc2n1 — solubility (nephelometry; aqueous buffer; pH 6.5): 70 to 140 µM
COc1cc(C(=O)O)cc(OC)c1O — solubility (water; 72 h, 25 °C): 7400 µM
CCn1c(-c2nc3cc(C(=O)N4CCC[C@@H](N)C4)cc(OC)c3n2C)cc2cccnc21 — solubility (aqueous buffer): 396 µM
NC(=O)c1ccc(N(Cc2ccc(C3CCCCC3)cn2)C(=O)[C@H]2CCN2S(=O)(=O)c2c(F)c(F)c(F)c(F)c2F)cc1O — solubility (simulated gastric fluid): 107 µg/mL
COc1c(N2CCNC(C)C2)c(F)cc2c(=O)c(C(=O)NCCCN(C)C)cn(C3CC3)c12 (racemic) — solubility (water): 72000 µM
CN1CCC(N2CCCN(c3nccc4[nH]c(-c5ccc(F)c(F)c5)nc34)CC2)CC1 — solubility (shake flask; aqueous buffer; pH 6.5): > 200 µM
Brc1ccc2c(c1)nc(N1CCNCC1)n2Cc1ccccc1 — solubility (shake flask; aqueous buffer; 20 h, pH 6.5, 25 °C): 105 µM
CC(C(=O)O)c1ccc(-c2ccccc2)c(F)c1 (stereo not shown) — solubility (PBS; pH 7.4): 4490 µg/mL
CN1CCC(N2CCN(c3nccc4[nH]c(-c5ccc(F)c(F)c5)nc34)CC2)CC1 — solubility (shake flask; aqueous buffer; pH 6.5): > 200 µM
CC(C)CC(=O)N1CCC[C@H](COc2cccc3c2C(N)=NS(=O)(=O)[N-]3)C1.[Na+] — solubility (water): 235000 µM
CCc1nc2nc(C)cc(Nc3ccc(Cl)cc3)n2n1 — solubility (nephelometry; aqueous buffer; pH 6.5): 170 to 350 µM
Cc1ccc(S(=O)(=O)NCc2ccc(C(=O)NCCN(Cc3ccccc3)C(C)C)cc2)cc1 — solubility (aqueous buffer; pH 6.2): 0.12 µg/mL
O=C(CCCCCCC(=O)Nc1ccccc1)NO — solubility (HPLC; water; 48 h, pH 6, 25 °C): 160 µg/mL
COc1cccc(OC)c1-c1nc(C(=O)N[C@@H](CC(C)C)C(=O)O)cn1-c1cccc2ccccc12 — solubility (aqueous buffer; pH 6.2): > 145 µg/mL
Brc1cccc(Nc2nc(NCc3ccccc3)c3ccccc3n2)c1 — solubility (aqueous buffer; pH 6.2): 0.01 µg/mL
CCCOc1ccc2cc(-c3nn(C(C)(C)C)c(N)c3C(N)=O)cnc2c1 — solubility (PBS; pH 6.5, 25 °C): 12.7 µM
CN1CCN(C(=O)C2CCN(c3nccc4[nH]c(-c5ccc(F)c(F)c5)nc34)CC2)CC1 — solubility (shake flask; aqueous buffer; pH 6.5): > 200 µM
CC[C@H](C)[C@H](NC(=O)[C@H](Cc1ccccc1)NC(=O)[C@H](Cc1ccc(O)cc1)NC(=O)[C@@H]1CCCN1C(=O)[C@@H](N)Cc1ccc(O)cc1)C(=O)N1CCC[C@H]1C(=O)N[C@H](CCCCN)C(=O)NCC(=O)N[C@H](CCCCN)C(=O)NCC(=O)N[C@@H](CCC(=O)O)C(=O)N[C@H](C(=O)N[C@@H](CC(N)=O)C(=O)N[C@@H](CC(C)C)[C@@H](O)CC(=O)N[C@H](C(=O)N[C@@H](C)C(=O)N[C@@H](CCC(=O)O)C(=O)N1CCC[C@@H]1C(=O)N[C@@H](CCCCNC(=O)CCC(=O)O[C@H]1CC[C@@]2(C)C(=CC[C@H]3[C@@H]4CC[C@H]([C@H](C)CCCC(C)C)[C@@]4(C)CC[C@@H]32)C1)C(N)=O)C(C)C)C(C)C — solubility (aqueous buffer; pH 6.5): > 718 µg/mL
Brc1ccccc1CNc1nc(NCc2ccccc2)c2ccccc2n1 — solubility (aqueous buffer; pH 7.4): 0.14 µg/mL
CCC(C)n1ncn(-c2ccc(N3CCN(c4ccc(OCC5COC(Cn6cncn6)(c6ccc(Cl)cc6Cl)O5)cc4)CC3)cc2)c1=O (stereo not shown) — solubility (aqueous buffer; pH 6): 2.5 µg/mL
CS(=O)(=O)N1CCN(Cc2cc3nc(-c4cccc5[nH]ncc45)nc(N4CCOCC4)c3s2)CC1 — solubility (FaSSIF): 1 µg/mL
Cc1c(F)cccc1Nc1nc(NCc2ccccc2)c2ccccc2n1 — solubility (aqueous buffer; pH 5): 8.4 µg/mL
COCCc1nc2nc(C)cc(Nc3ccc(S(F)(F)(F)(F)F)cc3)n2n1 — solubility (nephelometry; aqueous buffer; pH 6.5): 31 to 62 µM
COc1c(Cl)cccc1Nc1nc(NCc2ccccc2)c2ccccc2n1 — solubility (aqueous buffer; pH 6.2): 0.23 µg/mL
CCc1nc2ccc(Cl)cn2c1C(=O)NCc1ccc(N2CCC(c3ccc(OC(F)(F)F)cc3)CC2)cc1 — solubility (PBS): 61 µM
Cc1ccc(-c2ccccc2C(=O)Nc2c(C)cccc2C(=O)O)cc1 — solubility (shake flask; aqueous buffer; 24 h, pH 6.5, 25 °C): 175 µM
Cc1cc(F)cc(Nc2nc(NCc3ccccc3)c3ccccc3n2)c1 — solubility (aqueous buffer; pH 6.2): < 0.01 µg/mL
COc1cc(OC)cc(N(CCNC(C)C)c2ccc3ncc(-c4cnn(C)c4)nc3c2)c1 — solubility (aqueous buffer; pH 6.79): 6820 µg/mL
O=C(NCCN1CCCC1)c1cc(-c2ccc(CN3CCOCC3)cc2)nc2ccc(F)cc12.O=C(O)C=CC(=O)O — solubility (simulated gastric fluid; pH 2, 37 °C, acidic): > 6490 µM
CCCOC(=O)c1ccc(N)cc1 — solubility (PBS; pH 7.4): 749 µg/mL
N=C(N)NCc1ccc(NC(=O)C23CC(C(=O)Nc4ccc(C5=CCN(C(=N)N)CC5)cc4)(C2)C3)cc1 — solubility (shake flask; aqueous buffer; pH 7.4): 770 µg/mL
CCOc1ccc2cc(-c3nn(C(C)C)c(N)c3C(N)=O)cnc2c1 — solubility (PBS; pH 6.5, 25 °C): 99 µM
COc1ccnc(CNC(=O)c2cn(Cc3ccc(Cn4ccccc4=O)cc3)nc2C(F)(F)F)c1F — solubility (FaSSIF; 4 h, pH 6.5): 20 µg/mL
Cc1cccc(F)c1N1CCC(N2Cc3cn(CC(C)(F)F)nc3N(Cc3ccccc3C(F)(F)F)C2=O)CC1 — solubility (aqueous buffer; pH 7.4): 10 µM
COc1cccc2c(NCc3ccccc3)nc(N3CCNc4ccccc43)nc12 — solubility (aqueous buffer; pH 5): 28.2 µg/mL
O=C(Nc1c2c(cc3c1CCC3)CCC2)NS(=O)(=O)/C=C/c1nccs1 — solubility (water; 24 h, 37 °C): 11.2 µg/mL
CC(C)(C)n1nc(-c2cnc3cc(F)ccc3c2)c(C(N)=O)c1N — solubility (PBS; pH 6.5, 25 °C): > 100 µM
COC(=O)[C@H]1[C@H]2C[C@@H]3c4[nH]c5cc(OC)ccc5c4CCN3C[C@H]2C[C@@H](OC(=O)c2cc(OC)c(OC)c(OC)c2)[C@@H]1OC — solubility (shake flask; PBS; 24 h, pH 6.5, 25 °C): < 5 µM
CCOc1nc2nc(C)cc(Nc3ccc(C(F)(F)F)cc3)n2n1 — solubility (nephelometry; aqueous buffer; pH 6.5): 19 to 37 µM
c1ccc(CNc2nc(N3CCNc4ccccc43)nc3ccccc23)cc1 — solubility (aqueous buffer; pH 6.2): 18 µg/mL
Cc1cc2c(cc1C)[n+](Cc1ccc3ccccc3n1)cn2Cc1ccc2ccccc2n1.[Cl-] — solubility (water): > 500 µg/mL
COc1cc(/C=C/C(=O)CC(=O)/C=C/c2ccc(O)c(OC)c2)ccc1O — solubility (absorbance; water): 0.56 µg/mL
CCOC(=O)C1=C(C)NC(C)=C(C(=O)OC)C1c1cccc([N+](=O)[O-])c1 (stereo not shown) — solubility (FaSSIF; 24 h, pH 7.4, 37 °C): 8 µg/mL
Clc1ccc2c(c1)nc(C1CCNCC1)n2Cc1ccccc1 — solubility (shake flask; aqueous buffer; 20 h, pH 6.5, 25 °C): 125 µM
CC(C)[C@@H]1CC[C@@H](C)CC1=O — solubility (PBS; 48 h, pH 7.4, 25 °C): 3000 µM
CCOc1ccc2cc(-c3nn(C(C)(C)C)c(N)c3C(N)=O)ccc2n1 — solubility (PBS; pH 6.5, 25 °C): 83.5 µM
NC1CCN(c2nccc3[nH]c(-c4cccc(OC(F)(F)F)c4)nc23)CC1 — solubility (shake flask; aqueous buffer; pH 6.5): > 200 µM
Cl.c1ccc(Cn2c(N3CCNCC3)nc3cc(-c4ccccc4)ccc32)cc1 — solubility (shake flask; aqueous buffer; 20 h, pH 6.5, 25 °C): 25 µM
COc1ccc(Nc2nc(NCc3ccccc3)c3ccccc3n2)cc1F — solubility (aqueous buffer; pH 6.2): 0.03 µg/mL
